Test results taken from ChEMBL document CHEMBL4118234, “Synthesis and biological evaluation of irreversible EGFR tyrosine kinase inhibitors containing pyrido[3,4-d]pyrimidine scaffold” (Bioorg Med Chem, 2018).
pIC50: −log10 of the molar value.

Key:
[1] = target: Epidermal growth factor receptor (Homo sapiens, UniProt P00533, L858R); assay: Inhibition of EGFR L858R mutant (unknown origin) using Poly(Glu,Tyr) as substrate after 40 mins by Kinase-Glo luminescence assay
[2] = Solubility of the compound; format: physicochemical
NCI-H1975 [3] = assay: Antiproliferative activity against human NCI-H1975 cells harboring EGFR L858R/T790M double mutant after 72 hrs by MTT assay; format: functional, cell-based; conditions: NCI-H1975, 72 h
Method in brief: (§1)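 Cells were kept in RPMI-1640 with 10% heat-inactivated FBS, plus 1% of 100 mM sodium pyruvate for HCC827, at 37 °C and 5% CO2. They were seeded at 3000-5000 per well and pre-incubated 24 h. Final compound concentrations were 0.33, 1, 33, 100, 333, 1000, 3333, 10000 nM for 72 h. MTT was added for 4 h, formazan dissolved in DMSO, and OD read at 490 nm. Inhibition ratios were taken against control culture, and IC50 calculated from them. At least three experiments were run in triplicate.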

[4] = target: Epidermal growth factor receptor (Homo sapiens, UniProt P00533, L858R/T790M); assay: Inhibition of EGFR L858R/T790M double mutant (unknown origin) using Poly(Glu,Tyr) as substrate after 40 mins by Kinase-Glo luminescence assay
Epidermal growth factor receptor (Homo sapiens, UniProt P00533, L858R/T790M), sequence (P00533 25-1210 T790M/L858R limits assumed): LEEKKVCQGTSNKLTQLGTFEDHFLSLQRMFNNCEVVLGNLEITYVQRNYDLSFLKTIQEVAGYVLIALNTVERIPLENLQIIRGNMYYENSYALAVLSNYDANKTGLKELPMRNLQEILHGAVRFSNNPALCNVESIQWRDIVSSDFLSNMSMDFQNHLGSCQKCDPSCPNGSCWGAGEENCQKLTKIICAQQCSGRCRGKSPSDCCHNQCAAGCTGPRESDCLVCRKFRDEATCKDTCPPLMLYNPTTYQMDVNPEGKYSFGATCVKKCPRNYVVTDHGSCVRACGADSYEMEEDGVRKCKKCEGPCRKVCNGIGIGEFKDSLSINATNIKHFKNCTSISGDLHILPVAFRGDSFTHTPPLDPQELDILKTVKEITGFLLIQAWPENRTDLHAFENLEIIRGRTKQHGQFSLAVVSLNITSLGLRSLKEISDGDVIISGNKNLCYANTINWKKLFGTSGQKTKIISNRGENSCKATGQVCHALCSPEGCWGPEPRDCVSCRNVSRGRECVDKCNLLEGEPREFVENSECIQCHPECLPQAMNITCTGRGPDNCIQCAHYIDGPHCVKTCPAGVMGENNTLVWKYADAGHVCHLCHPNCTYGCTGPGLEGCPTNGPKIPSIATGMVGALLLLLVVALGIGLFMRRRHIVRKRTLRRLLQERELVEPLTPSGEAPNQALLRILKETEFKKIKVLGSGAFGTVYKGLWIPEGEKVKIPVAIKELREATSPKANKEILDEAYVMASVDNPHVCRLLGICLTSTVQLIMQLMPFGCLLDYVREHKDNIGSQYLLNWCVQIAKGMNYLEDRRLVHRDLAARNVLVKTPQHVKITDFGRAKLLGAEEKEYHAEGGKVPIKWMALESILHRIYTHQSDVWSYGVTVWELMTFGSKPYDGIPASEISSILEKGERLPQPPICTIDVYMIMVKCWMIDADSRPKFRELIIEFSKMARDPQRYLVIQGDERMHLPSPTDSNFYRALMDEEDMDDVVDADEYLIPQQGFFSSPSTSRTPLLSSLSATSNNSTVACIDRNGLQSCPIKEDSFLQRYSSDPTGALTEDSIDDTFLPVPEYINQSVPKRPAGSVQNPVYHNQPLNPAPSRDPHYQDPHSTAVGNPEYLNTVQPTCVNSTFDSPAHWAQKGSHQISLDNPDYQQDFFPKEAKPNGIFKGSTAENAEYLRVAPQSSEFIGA

[5] = target: Epidermal growth factor receptor (Homo sapiens, UniProt P00533); assay: Inhibition of wild type EGFR (unknown origin) using Poly(Glu,Tyr) as substrate after 40 mins by Kinase-Glo luminescence assay
Epidermal growth factor receptor (Homo sapiens, UniProt P00533), sequence (P00533 whole entry): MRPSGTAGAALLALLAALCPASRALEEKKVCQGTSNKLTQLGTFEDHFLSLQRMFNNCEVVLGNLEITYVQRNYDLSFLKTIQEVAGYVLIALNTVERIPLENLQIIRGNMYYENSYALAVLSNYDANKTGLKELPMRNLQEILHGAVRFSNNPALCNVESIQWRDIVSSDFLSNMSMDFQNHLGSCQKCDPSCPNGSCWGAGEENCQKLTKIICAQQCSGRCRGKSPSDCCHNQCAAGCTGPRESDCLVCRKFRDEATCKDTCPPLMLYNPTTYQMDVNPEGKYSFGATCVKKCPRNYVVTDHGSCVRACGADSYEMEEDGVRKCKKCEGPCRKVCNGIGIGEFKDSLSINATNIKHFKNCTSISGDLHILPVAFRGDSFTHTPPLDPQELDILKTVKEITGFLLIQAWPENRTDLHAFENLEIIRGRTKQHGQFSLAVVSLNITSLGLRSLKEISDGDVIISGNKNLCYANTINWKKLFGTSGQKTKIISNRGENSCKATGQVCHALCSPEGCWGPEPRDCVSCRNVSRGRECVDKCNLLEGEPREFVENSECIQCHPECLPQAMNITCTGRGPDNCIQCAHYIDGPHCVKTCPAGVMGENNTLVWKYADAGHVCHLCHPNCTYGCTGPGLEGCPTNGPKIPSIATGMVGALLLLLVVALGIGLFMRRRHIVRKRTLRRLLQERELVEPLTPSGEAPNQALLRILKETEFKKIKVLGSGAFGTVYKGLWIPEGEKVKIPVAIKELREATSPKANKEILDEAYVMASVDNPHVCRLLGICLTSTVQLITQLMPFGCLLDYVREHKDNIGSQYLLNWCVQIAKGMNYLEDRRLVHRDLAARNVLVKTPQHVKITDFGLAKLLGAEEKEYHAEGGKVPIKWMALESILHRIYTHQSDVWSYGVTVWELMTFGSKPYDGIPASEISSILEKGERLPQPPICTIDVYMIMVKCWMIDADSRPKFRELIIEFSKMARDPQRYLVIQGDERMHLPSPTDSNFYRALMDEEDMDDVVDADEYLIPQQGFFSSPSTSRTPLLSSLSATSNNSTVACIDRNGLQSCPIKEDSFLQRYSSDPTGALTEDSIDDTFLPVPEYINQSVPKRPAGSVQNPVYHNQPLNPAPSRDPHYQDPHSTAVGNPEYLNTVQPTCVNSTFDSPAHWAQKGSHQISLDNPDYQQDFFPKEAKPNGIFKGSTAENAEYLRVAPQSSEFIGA

HCC827 [6] = assay: Antiproliferative activity against human HCC827 cells harboring EGFR E746 to A750 deletion mutant after 72 hrs by MTT assay; format: functional, cell-based; conditions: HCC827, 72 h; method in brief: as §1
[7] = target: Epidermal growth factor receptor (Homo sapiens, UniProt P00533, C797S/L858R/T790M); assay: Inhibition of EGFR L858R/T790M/C797S triple mutant (unknown origin) using Poly(Glu,Tyr) as substrate after 40 mins by Kinase-Glo luminescence assay
Epidermal growth factor receptor (Homo sapiens, UniProt P00533, C797S/L858R/T790M), sequence (P00533 25-1210 T790M/C797S/L858R limits assumed): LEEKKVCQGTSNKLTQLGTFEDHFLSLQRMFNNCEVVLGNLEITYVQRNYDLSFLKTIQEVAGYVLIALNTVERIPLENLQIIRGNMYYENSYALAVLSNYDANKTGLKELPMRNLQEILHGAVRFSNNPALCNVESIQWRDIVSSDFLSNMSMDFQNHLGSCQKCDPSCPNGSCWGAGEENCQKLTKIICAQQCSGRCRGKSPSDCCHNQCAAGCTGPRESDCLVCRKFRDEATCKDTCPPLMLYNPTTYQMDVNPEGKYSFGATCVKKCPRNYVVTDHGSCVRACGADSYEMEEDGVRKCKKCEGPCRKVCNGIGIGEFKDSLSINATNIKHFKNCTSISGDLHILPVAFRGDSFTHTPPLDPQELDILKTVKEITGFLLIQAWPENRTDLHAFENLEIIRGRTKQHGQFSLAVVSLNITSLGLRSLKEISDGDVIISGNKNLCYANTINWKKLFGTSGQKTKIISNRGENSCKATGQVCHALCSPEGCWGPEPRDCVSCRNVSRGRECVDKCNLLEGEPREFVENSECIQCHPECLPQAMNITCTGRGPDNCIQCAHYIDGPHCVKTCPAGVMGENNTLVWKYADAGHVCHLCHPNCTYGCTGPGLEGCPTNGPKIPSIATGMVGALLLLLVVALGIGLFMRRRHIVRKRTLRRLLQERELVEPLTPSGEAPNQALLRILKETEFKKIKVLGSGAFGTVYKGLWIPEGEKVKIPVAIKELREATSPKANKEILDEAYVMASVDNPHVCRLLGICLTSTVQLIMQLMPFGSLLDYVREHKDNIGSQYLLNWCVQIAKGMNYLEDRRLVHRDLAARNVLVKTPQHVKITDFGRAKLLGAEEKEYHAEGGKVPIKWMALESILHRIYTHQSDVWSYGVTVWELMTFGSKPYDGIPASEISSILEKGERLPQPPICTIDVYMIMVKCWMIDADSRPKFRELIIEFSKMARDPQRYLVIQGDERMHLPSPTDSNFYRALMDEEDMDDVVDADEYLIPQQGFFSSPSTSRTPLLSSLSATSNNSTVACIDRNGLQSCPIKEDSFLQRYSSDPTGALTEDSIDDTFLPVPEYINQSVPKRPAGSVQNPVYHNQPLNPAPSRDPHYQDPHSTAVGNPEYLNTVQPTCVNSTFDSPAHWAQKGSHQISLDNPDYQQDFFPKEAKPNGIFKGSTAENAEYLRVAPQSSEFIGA

[8] = test system: Epidermal growth factor receptor (Homo sapiens), P00533 [L858R,T790M,C797S]; assay: Inhibition of EGFR L858R/T790M/C797S triple mutant (unknown origin) at 500 nM using Poly(Glu,Tyr) as substrate after 40 mins by Kinase-Glo luminescence assay relative to control
Epidermal growth factor receptor (Homo sapiens), P00533 [L858R,T790M,C797S], sequence (P00533 whole entry T790M/C797S/L858R): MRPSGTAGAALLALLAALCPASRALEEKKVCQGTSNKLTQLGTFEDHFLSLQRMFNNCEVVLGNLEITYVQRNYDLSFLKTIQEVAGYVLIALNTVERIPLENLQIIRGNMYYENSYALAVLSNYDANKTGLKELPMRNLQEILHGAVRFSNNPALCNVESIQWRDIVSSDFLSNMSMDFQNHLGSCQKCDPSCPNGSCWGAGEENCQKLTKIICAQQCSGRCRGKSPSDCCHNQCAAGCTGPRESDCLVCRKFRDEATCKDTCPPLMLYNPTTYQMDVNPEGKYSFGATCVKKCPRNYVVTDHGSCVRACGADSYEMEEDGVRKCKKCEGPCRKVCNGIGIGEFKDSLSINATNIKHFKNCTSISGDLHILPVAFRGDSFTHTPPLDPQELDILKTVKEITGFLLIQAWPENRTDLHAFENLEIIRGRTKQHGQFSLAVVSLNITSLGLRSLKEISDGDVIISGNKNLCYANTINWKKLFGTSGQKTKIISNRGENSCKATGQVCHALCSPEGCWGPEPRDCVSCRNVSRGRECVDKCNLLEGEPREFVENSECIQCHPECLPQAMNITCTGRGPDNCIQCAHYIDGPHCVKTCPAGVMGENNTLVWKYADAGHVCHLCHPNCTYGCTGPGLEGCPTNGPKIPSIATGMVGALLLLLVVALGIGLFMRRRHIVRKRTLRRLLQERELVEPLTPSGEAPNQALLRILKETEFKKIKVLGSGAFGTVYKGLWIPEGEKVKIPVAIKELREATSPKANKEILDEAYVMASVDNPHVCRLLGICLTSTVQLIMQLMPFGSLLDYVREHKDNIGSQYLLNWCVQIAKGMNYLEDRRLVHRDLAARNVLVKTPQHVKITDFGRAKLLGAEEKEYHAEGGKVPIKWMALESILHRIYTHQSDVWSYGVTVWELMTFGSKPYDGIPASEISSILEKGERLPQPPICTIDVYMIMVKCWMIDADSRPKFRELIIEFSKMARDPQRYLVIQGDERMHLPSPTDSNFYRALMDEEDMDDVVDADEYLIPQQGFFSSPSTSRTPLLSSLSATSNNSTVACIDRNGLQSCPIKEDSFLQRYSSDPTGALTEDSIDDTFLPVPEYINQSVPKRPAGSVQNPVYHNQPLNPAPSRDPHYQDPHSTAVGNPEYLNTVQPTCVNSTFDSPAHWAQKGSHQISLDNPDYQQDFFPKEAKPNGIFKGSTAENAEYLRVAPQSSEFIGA
Method in brief: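 The reaction ran 40 min at 30 °C in 40 mM Tris pH 7.4, 10 mM MgCl2, 0.1 mg/mL BSA, 1 mM DTT, 10 µM ATP, 25 ng kinase, and 0.2 mg/mL poly(Glu,Tyr); final DMSO was 1%. Remaining ATP was read by Kinase-Glo Plus luminescence. Inhibition was scored relative to no-compound and no-enzyme signals. At least two experiments were run.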

A549 = assay: Cytotoxicity against human A549 cells harboring wild type EGFR assessed as reduction in cell viability after 72 hrs by MTT assay; format: cell-based; conditions: A549, 72 h; method in brief: as §1
HCC827 [9] = assay: Antiproliferative activity against human HCC827 cells harboring EGFR E746 to A750 deletion mutant at 10 uM after 72 hrs by MTT assay relative to control; format: functional; method in brief: as §1
HCC827 [10] = assay: Induction of apoptosis in human HCC827 cells harboring EGFR E746 to A750 deletion mutant assessed as late apoptotic cells at 3 uM after 24 hrs by Annexin V-FITC/propidium iodide staining based flow cytometry (reference value: 23.66 to 27.14%); format: functional
HCC827 [11] = assay: Induction of apoptosis in human HCC827 cells harboring EGFR E746 to A750 deletion mutant assessed as early apoptotic cells at 3 uM after 24 hrs by Annexin V-FITC/propidium iodide staining based flow cytometry (reference value: 1.34 to 1.67%); format: functional
NCI-H1975 [12] = assay: Antiproliferative activity against human NCI-H1975 cells harboring EGFR L858R/T790M double mutant at 10 uM after 72 hrs by MTT assay relative to control; format: functional; method in brief: as §1

Row | pIC50 [1] | solubility [2] | pIC50 (NCI-H1975 [3]) | pIC50 [4] | pIC50 [5] | pIC50 (HCC827 [6]) | SMILES | pIC50 (A549) | further results
1 | 8.34 | Soluble | 6.36 | 6.97 | 8.48 | 6.77 | C=CC(=O)N1CC[C@@H](Nc2nc(Nc3ccccc3)nc3cnc(Nc4ccc(N5CCN(C)CC5)cn4)cc23)C1 | 6.19 | pIC50 [7]: < 6.30; inhibition [8]: < 50%
2 | – | Insoluble | – | – | – | < 5.00 | C=CC(=O)Nc1cccc(Nc2cc3c(N4CCCC4)nc(Nc4cccc(F)c4)nc3cn2)n1 | – | Activity (HCC827 [9]): <50%
3 | – | Insoluble | – | – | – | 5.56 | C=CC(=O)Nc1cccc(Nc2cc3c(N4CCCC4)nc(OC4CCOCC4)nc3cn2)n1 | – | –
4 | – | Insoluble | – | – | – | 5.06 | C=CC(=O)Nc1cccc(Nc2cc3c(N4CCCC4)nc(OCC4CCOCC4)nc3cn2)n1 | – | –
5 | – | – | – | – | – | < 5.00 | C=CC(=O)N[C@@H]1CCN(c2ncnc3cnc(Nc4ccc(N5CCN(C)CC5)cc4OC)cc23)C1 | – | Activity (HCC827 [9]): <50%
6 | – | Insoluble | – | – | – | < 5.00 | C=CC(=O)Nc1cccc(Nc2cc3c(N4CCCC4)nc(OCc4ccc(F)cc4)nc3cn2)n1 | – | –
7 | 8.49 | Soluble | 6.07 | 7.58 | 8.82 | 7.16 | C=CC(=O)N[C@H]1CCN(c2nc(Nc3ccccc3)nc3cnc(Nc4ccc(N5CCN(C)CC5)cn4)cc23)C1 | 6.19 | pIC50 [7]: 6.55
8 | – | Insoluble | – | – | – | < 5.00 | C=CC(=O)Nc1cccc(Nc2cc3c(N4CCCC4)nc(OCc4ccccc4)nc3cn2)n1 | – | –
9 | 8.33 | Soluble | 5.84 | 7.44 | 8.57 | 7.70 | C=CC(=O)N[C@@H]1CCN(c2nc(Nc3ccccc3)nc3cnc(Nc4ccc(N5CCN(C)CC5)cn4)cc23)C1 | 5.92 | –
10 | 7.85 | Soluble | 5.85 | 6.44 | 7.92 | 7.14 | C=CC(=O)N[C@H]1CCCN(c2nc(Nc3ccccc3)nc3cnc(Nc4ccc(N5CCN(C)CC5)cn4)cc23)C1 | 6.09 | pIC50 [7]: < 6.30; inhibition [8]: < 50%
11 | – | – | – | – | – | < 5.00 | C=CC(=O)N[C@@H]1CCN(c2ncnc3cnc(Nc4ccc(OCCOC)cc4OC)cc23)C1 | – | Activity (HCC827 [9]): <50%
12 | – | – | < 5.00 | – | – | 5.45 | C=CC(=O)N[C@@H]1CCN(c2ncnc3cnc(Nc4ccc(N5CCN(C)CC5)cn4)cc23)C1 | – | Activity (NCI-H1975 [12]): <50%
13 | 8.19 | Soluble | 5.76 | 6.79 | 8.27 | 7.27 | C=CC(=O)N[C@@H]1CCCN(c2nc(Nc3ccccc3)nc3cnc(Nc4ccc(N5CCN(C)CC5)cn4)cc23)C1 | 6.09 | pIC50 [7]: < 6.30; inhibition [8]: < 50%
14 | – | Insoluble | – | – | – | < 5.00 | C=CC(=O)Nc1cccc(Nc2cc3c(N4CCCC4)nc(OCC4CCCCC4)nc3cn2)n1 | – | –
15 | – | Insoluble | – | – | – | < 5.00 | C=CC(=O)Nc1cccc(Nc2cc3c(N4CCCC4)nc(Nc4ccccc4)nc3cn2)n1 | – | Activity (HCC827 [9]): <50%
16 | 7.97 | Soluble | 6.07 | 6.62 | 8.00 | 6.57 | C=CC(=O)N1CC[C@H](Nc2nc(Nc3ccccc3)nc3cnc(Nc4ccc(N5CCN(C)CC5)cn4)cc23)C1 | 5.78 | pIC50 [7]: < 6.30; inhibition [8]: < 50%
17 | – | – | – | – | – | < 5.00 | C=CC(=O)N[C@@H]1CCN(c2ncnc3cnc(Nc4ccc(OCCN(C)C)cc4OC)cc23)C1 | – | Activity (HCC827 [9]): <50%

Row | SMILES | pIC50 [1] | solubility [2] | pIC50 (NCI-H1975 [3]) | pIC50 [4] | pIC50 [5] | pIC50 (HCC827 [6]) | pIC50 (A549) | further results
18 | C=CC(=O)Nc1cc(Nc2nccc(-c3cn(C)c4ccccc34)n2)c(OC)cc1N(C)CCN(C)C [OSIMERTINIB] | – | – | […] | – | – | 7.57 | 6.28 | Activity (HCC827 [10]): 68.1%; Activity (HCC827 [11]): 8.28%
